Tests used:
[1] = molecular target: T1, Nitric oxide synthase, inducible (Mus musculus, UniProt P29477); assay: Inhibition of LPS-induced iNOS activity in mouse RAW 264.7 cells assessed as inhibition of NO production pretreated with compound for 30 mins before LPS challenge after 24 hrs by Griess reagent method; type: cell-based
T1 sequence (P29477 whole entry): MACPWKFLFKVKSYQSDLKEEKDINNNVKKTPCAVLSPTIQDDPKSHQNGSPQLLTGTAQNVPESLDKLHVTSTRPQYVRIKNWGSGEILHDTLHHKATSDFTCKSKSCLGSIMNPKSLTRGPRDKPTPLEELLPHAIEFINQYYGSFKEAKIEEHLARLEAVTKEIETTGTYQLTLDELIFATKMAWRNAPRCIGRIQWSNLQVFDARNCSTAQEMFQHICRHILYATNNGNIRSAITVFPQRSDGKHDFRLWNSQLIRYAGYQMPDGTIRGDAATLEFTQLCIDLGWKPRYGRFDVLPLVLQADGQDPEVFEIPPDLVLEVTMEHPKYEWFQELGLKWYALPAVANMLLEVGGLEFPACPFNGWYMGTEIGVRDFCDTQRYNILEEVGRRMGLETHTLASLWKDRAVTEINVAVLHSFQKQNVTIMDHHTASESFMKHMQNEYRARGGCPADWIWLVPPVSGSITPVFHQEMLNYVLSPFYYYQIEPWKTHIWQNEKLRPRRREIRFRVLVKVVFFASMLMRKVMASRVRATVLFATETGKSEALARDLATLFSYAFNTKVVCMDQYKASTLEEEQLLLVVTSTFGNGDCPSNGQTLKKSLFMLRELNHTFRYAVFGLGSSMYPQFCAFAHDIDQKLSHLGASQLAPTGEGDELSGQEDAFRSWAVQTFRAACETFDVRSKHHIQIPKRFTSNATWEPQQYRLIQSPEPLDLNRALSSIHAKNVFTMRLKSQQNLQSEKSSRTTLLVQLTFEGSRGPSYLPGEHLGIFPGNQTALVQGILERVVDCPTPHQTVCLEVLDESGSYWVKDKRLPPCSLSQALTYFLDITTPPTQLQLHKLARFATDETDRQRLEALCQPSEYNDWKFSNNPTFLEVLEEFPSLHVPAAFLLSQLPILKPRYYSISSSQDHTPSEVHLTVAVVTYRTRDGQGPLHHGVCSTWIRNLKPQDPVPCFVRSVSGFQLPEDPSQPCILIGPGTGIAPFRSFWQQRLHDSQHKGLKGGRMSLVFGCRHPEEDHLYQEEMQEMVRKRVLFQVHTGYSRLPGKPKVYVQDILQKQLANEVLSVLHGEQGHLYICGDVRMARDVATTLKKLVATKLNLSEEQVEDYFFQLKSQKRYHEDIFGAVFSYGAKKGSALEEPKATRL

[2] = molecular target: T2, Nitric oxide synthase, inducible (Mus musculus) (UniProt P29477); assay: Inhibition of LPS-induced iNOS activity in mouse RAW 264.7 cells assessed as inhibition of NO production at 50 uM pretreated with compound for 30 mins before LPS challenge after 24 hrs by Griess reagent method; type: cell-based
T2 sequence (whole entry): T1 sequence (P29477 whole entry)

[3] = Inhibition of TNFalpha-induced NF-kappaB activity expressed in HEK293 cells by luciferase reporter gene assay; type: cell-based; settings: Homo sapiens
HEK293 = assay: Inhibition of TNFalpha-induced NF-kappaB activity expressed in HEK293 cells at 50 uM by luciferase reporter gene assay; type: cell-based; settings: Homo sapiens
Aromatase [4] = molecular target: T3, Aromatase (Homo sapiens, UniProt P11511)
T3 sequence (P11511 whole entry): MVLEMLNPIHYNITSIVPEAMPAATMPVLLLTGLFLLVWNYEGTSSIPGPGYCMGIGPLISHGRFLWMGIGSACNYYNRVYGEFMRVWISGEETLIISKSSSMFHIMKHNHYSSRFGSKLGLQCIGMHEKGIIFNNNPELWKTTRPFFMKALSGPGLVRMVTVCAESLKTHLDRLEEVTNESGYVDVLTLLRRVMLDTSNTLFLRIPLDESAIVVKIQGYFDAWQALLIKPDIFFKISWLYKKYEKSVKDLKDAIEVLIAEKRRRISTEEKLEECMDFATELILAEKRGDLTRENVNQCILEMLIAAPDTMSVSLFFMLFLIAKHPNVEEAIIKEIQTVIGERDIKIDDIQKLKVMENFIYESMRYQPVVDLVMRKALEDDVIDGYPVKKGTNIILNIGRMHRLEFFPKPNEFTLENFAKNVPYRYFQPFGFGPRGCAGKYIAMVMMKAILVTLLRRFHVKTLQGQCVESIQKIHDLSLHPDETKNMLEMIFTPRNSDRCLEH

Aromatase [5] = molecular target: T3, Aromatase; settings: 0.5 h, read-out: INH
[6] = molecular target: NAD(P)H dehydrogenase [quinone] 1 (Mus musculus) (UniProt Q64669); assay: Induction of quinone reductase-1 activity in mouse Hepa-1c1c7 cells after 48 hrs by MTT assay; type: cell-based
Sequence of NAD(P)H dehydrogenase [quinone] 1 (Mus musculus) (Q64669 whole entry): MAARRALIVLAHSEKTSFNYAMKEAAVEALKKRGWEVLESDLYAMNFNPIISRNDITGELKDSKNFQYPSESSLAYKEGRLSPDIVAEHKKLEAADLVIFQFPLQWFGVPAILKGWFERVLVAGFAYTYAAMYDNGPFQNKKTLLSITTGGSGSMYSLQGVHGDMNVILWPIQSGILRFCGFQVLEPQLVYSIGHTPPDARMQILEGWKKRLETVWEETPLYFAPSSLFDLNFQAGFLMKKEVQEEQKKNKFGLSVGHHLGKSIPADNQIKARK
Outline: (§1)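 Hepa 1c1c7 murine hepatoma cells exposed to compound (max 50 μM) for 48 h in 96-well format, then permeabilized with digitonin. QR1 activity read as NADPH-dependent menadiol-mediated MTT reduction to formazan, absorbance 595 nm; crystal violet total-protein assay in parallel. CD = concentration doubling activity, determined only where induction ratio > 2. Three independent experiments in duplicate; 4′-bromoflavone positive control.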

[7] = molecular target: NAD(P)H dehydrogenase [quinone] 1 (Mus musculus) (UniProt Q64669); assay: Induction of quinone reductase-1 activity in mouse Hepa-1c1c7 cells assessed as induction ratio after 48 hrs by MTT assay relative to control; type: cell-based; outline: as §1
[8] = molecular target: NAD(P)H dehydrogenase [quinone] 1 (Mus musculus) (UniProt Q64669); assay: Induction of quinone reductase-1 activity in mouse BPrc1 cells after 48 hrs by MTT assay; type: cell-based
[9] = molecular target: NAD(P)H dehydrogenase [quinone] 1 (Mus musculus) (UniProt Q64669); assay: Induction of quinone reductase-1 activity in mouse TAOc1BPrc1 cells after 48 hrs by MTT assay; type: cell-based

| SMILES | CD [6] [µM] | CD [8] [µM] | other results |
| --- | --- | --- | --- |
| COc1cccc(-c2csc(-c3ccccc3)n2)c1 |  |  | IC50 [1]: 45.3 µM; inhibition [2]: 62%; IC50 [3]: 31.6 µM; inhibition (HEK293): 64%; IC50 (Aromatase [4]): > 50 µM; inhibition at 50 µM (Aromatase [5]): 27.1% |
| Cc1ccc(Cl)cc1-c1nsc(-c2ccc(Cl)cc2C)n1 | 0.44 |  | Ratio [7]: 4.9 |
| Fc1ccccc1-c1nsc(-c2ccccc2F)n1 |  |  | IC50 [1]: > 50 µM; inhibition [2]: 12.9%; IC50 [3]: > 50 µM; inhibition (HEK293): 40.7%; IC50 (Aromatase [4]): > 50 µM; inhibition at 50 µM (Aromatase [5]): 53.2% |
| Cc1ccc(-c2nc(-c3ccccc3)cs2)c(Br)c1 |  | > 50 |  |
| Clc1cccc(Cl)c1-c1nc(-c2ccccc2)cs1 |  | > 50 |  |
| Fc1ccccc1-c1nsc(-c2ccccc2)n1 |  | > 50 |  |
| c1ccc(-c2nsc(-c3ccccc3)n2)cc1 |  | > 50 | IC50 [1]: > 50 µM; IC50 [3]: 47.7 µM; inhibition at 50 µM (Aromatase [5]): 60.2% |
| COc1cccc(-c2nsc(-c3cccc(OC)c3)n2)c1 |  | > 50 |  |
| COc1cccc(-c2csc(-c3cccc(OC)c3)n2)c1 |  |  | IC50 [1]: > 50 µM; IC50 [3]: 20.3 µM; IC50 (Aromatase [4]): > 50 µM |
| Cc1ccc(Br)cc1-c1nsc(-c2ccc(Br)cc2C)n1 | > 50 |  | Ratio [7]: 2.3 |
| COc1cccc(-c2nc(-c3ccccc3)cs2)c1 |  | > 50 | IC50 [1]: > 50 µM; IC50 [3]: 2.7 µM; IC50 (Aromatase [4]): > 50 µM; inhibition at 50 µM (Aromatase [5]): 35.5% |
| COc1cccc(-c2noc(-c3cccc(OC)c3)n2)c1 |  | > 50 |  |
| Cc1c(Cl)cccc1-c1nsc(-c2cccc(Cl)c2C)n1 | > 50 |  |  |
| Cc1c(Cl)cccc1-c1nc(-c2ccccc2)cs1 |  | > 50 |  |
| FC(F)(F)c1ccccc1-c1nc(-c2ccccc2)cs1 | > 50 | > 50 |  |
| Fc1ccccc1-c1nc(-c2ccccc2)ns1 |  |  | CD [9]: 0.1 µM |

The next lines start with results.

| CD [6] [µM] | CD [8] [µM] | SMILES | other results |
| --- | --- | --- | --- |
| > 50 | > 50 | CCCCc1ccc(-c2nc(-c3cccc(OC)c3)cs2)cc1 |  |
|  | > 50 | Brc1cccc(-c2nc(-c3ccccc3)cs2)c1 |  |
|  | > 50 | COc1cccc(-c2csc(-c3ccc(C)cc3Br)n2)c1 |  |
| > 50 | > 50 | COc1cccc(-c2csc(-c3cccc(Br)c3)n2)c1 |  |
| > 50 | > 50 | COc1cccc(-c2csc(-c3cccc(Cl)c3Cl)n2)c1 |  |
| > 50 | > 50 | COc1cccc(-c2csc(-c3cc(OC)ccc3F)n2)c1 |  |
| > 50 | > 50 | COc1cccc(-c2csc(-c3cccc(OC)c3F)n2)c1 |  |
| > 50 | > 50 | CCCCc1ccc(-c2nc(-c3ccccc3)cs2)cc1 |  |
|  | > 50 | COc1cccc(-c2csc(-c3cccc(F)c3F)n2)c1 |  |
| > 50 | > 50 | COc1cccc(-c2csc(-c3cccc(Cl)c3C)n2)c1 |  |
